MsrA inhibitor = bovine MsrA enzyme inhibitors, primary screen, biochemical, absorbance, HTS; purified bovine MsrA, absorbance read-out; inhibition, % at 15.5 µM; actives 0.75% (n = 360,000); AID 651718, 2012;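 also: 0% = vehicle wells with enzyme and 100% = reference inhibitor wells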
Bfl-1 A1 inh = caspase 3/7 activation in MEF A1-2A-BIM cells, primary screen, A1 inhibitor project, cell-based, luminescence, HTS; AID 2462, 2010; caspase activation, % (concentration not given with the values); Caspase-Glo 3/7 luminescence, 3 h; percent of clofoctol response, vehicle zero; actives 0.066% (n = 330,000);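 active = over half of replicate activation scores above 10%, or exactly half above 10 with the replicate mean above 10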
bovine MsrA act = bovine MsrA enzyme activators, primary screen, biochemical, absorbance, HTS | Methionine sulfoxide reductase A (Bos taurus) | purified bovine MsrA, absorbance read-out | activation, % at 10.6 µM | actives 0.3% (n = 360,000); in the data active = activation above about 7.5%;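 also: 0% = vehicle and 100% = reference activator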
proCasp3 act = activators of human procaspase-3 D3A mutant, primary screen, biochemical, absorbance, PC-3 D3A mutant, single concentration. Caspase-3 (Homo sapiens), P42574. recombinant procaspase-3 D3A, Ac-DEVD-pNA absorbance 405 nm. activation, % at 8.5 µM. actives 0.11% (n = 330,000). AID 463141, 2010;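 active = activation above the mean of all tested compounds plus 3 SD, cut at about 21% in these data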;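 also: 0% = DMSO alone and 100% = DMSO wells spiked with extra 5 µM PC-3 D3A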
Target sequence (P42574 whole entry D9A/D28A/D175A): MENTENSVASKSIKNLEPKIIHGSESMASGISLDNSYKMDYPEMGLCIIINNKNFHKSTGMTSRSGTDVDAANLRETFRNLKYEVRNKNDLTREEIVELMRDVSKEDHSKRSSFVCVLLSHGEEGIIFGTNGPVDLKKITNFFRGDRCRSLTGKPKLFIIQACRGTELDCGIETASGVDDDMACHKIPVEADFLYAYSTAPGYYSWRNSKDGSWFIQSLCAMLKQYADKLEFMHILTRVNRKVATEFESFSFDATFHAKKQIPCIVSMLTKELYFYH
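Test system: Procaspase-3 D3A mutant; medium: Zinc-free HEPES/NaCl buffer with 0.01% Triton X-100 at pH 7.4; reagent: DEVD-pNA substrate; doses: one concentration, 8.5 µM nominal, 0.8% DMSO; times: 1 h preincubation plus 2 h reaction at 25 °C; signal: Epi-absorbance at 405 nm of released p-nitroaniline, 0 and 120 min; replicates: singlicate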
procasp7 counter = procaspase-7 activators, primary screen, counter-screen for procaspase-3 activator project, biochemical, absorbance, HTS, human. Caspase-7 (Homo sapiens), P55210. recombinant procaspase-7, Ac-DEVD-pNA absorbance 405 nm; D23A/D198A/D206A triple mutant, cannot self-cleave; scale: DMSO 0, 5 µM enzyme 100. activation, % at 8.5 µM. actives 0.093% (n = 330,000);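 active = percent activation above the screen-wide mean plus 3 SD, cut at about 25% in these data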
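System: Procaspase-7 triple mutant (PC-7 D3A); measure: % activation from two-timepoint absorbance difference, scaled to controls; times: 1 h compound preincubation, 2 h substrate cleavage, 25 °C; also added: Ac-DEVD-pNA substrate, 400 µM as added; measured by: Epi-absorbance of released pNA at 405 nm, two timepoints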
MsrA inh confirm = bovine MsrA inhibitors, retest, confirmation, biochemical, absorbance, HTS; shares compounds with MsrA inhibitor; purified bovine MsrA, absorbance read-out; inhibition, % at 15.5 µM; actives 41% (n = 2,300); AID 651822, 2012;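 also: coupled to thioredoxin reductase with NADPH and selenocystamine and DMSO as substrate; 0% = vehicle only and 100% = full effect of reference inhibitor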
* = called active by the depositor; ? = inconclusive; . = no result given. Shown are actives, neighbours in structure and some others; about 1.2% of the full set was active somewhere. Rule as the data show it, unless noted: active = inhibition above about 4.5%; inactive = the rest.

SMILES | MsrA inhibitor | Bfl-1 A1 inh | bovine MsrA act | proCasp3 act | procasp7 counter | MsrA inh confirm
CC(=O)c1sc(NC(=O)c2ccccc2F)nc1C | 3 | -7 | -2 | 1 | 7 | .
COc1ccccc1-c1cc(C(F)(F)F)nc(N2CCOCC2)n1 | 12* | 0 | -3 | 6 | 1 | 13*
O=C(NCCN1CCOCC1)c1cc(-c2ccc(F)cc2)nc2ccccc12 | 0 | 0 | -6 | 6 | -1 | .
COC(=O)C1=C(C)N(Cc2cccc(C(F)(F)F)c2)C(=NCC2CC2)NC1c1ccccc1 (configuration not stated) | -1 | . | . | . | . | .
CC(C)c1ccc2[nH]c(O)c(N=NC(=O)c3cccc(S(=O)(=O)Nc4cccc(Cl)c4)c3)c2c1 | -1 | ? | 1 | -6 | -6 | .
O=C(N[C@@H](Cc1cccnc1)C(=O)N1CCC[C@H]1C(=O)NC1CCCC1)c1ccc(Cl)c(Cl)c1 | 0 | . | . | . | . | .
CCCCOc1ccc(-c2csc(N)n2)cc1[N+](=O)[O-] | 9.4* | 0 | -5 | -10 | -20 | 4
O=C1OCCN1C(=O)[C@H]1[C@H](c2ccc(Cl)cc2)C(c2ccccc2)=NN1c1ccccc1 | 3 | . | 0 | -4 | -5 | .
O=C1[C@H]2[C@@H](c3ccccc3)N[C@]3(CCCN(Cc4ccc(F)cc4)C3=O)[C@H]2C(=O)N1Cc1ccccc1 | 0 | . | -2 | . | . | .
CC(Nc1cccc([N+](=O)[O-])c1)C(=O)Nc1ccc(S(=O)(=O)N2CCCC2)cc1 (configuration not stated) | 0 | . | -1 | . | . | .
COc1ccc2cc3cc(C(=O)NCCC(C)C)oc3nc2c1 | 1 | -2 | -2 | 6 | 8 | .
COCCn1c(/C=C/c2ccccc2)nc2ccccc21 | 5.1* | -5 | -5 | 7 | 4 | 4
COc1ccc(/C=C2\SC(=O)N(CCNC(=O)C3=COCCO3)C2=O)cc1 | 8.5* | 1 | -3 | 2 | 10 | 3
COc1ccc(/C=C/c2cc(-c3ccc(C)cc3)o[n+]2C)cc1 | 5.0* | 0 | -6 | 2 | -2 | 4
O=C(/C=C/c1c(Cl)nc2ccccn12)N1CCCCC1 | 7.8* | 0 | -4 | 6 | 1 | 4
CN1C(=O)[C@@]2(O[C@H]3C=CC=CN3C3=C2C(=O)CCC3)c2cccc(Br)c21 | 1 | . | . | . | . | .
CC(=O)Oc1cc(C)c(Cl)c2c(OC(C)=O)cc(C(C)=O)c(O)c12 | -1 | . | . | . | . | .
COc1ccc(NC(=O)/C=C/c2ccc(OC)c(OC)c2)cn1 | 6.8* | -1 | -6 | 4 | 0 | 5
O=Cc1ccc2oc3nc4n(c(=O)c3c(=O)c2c1)CCCS4 | 6.6* | 1 | -3 | -2 | 3 | 5
Nc1ccc(-c2nc3c(Cl)cc(N)cc3[nH]2)cc1 | 5.2* | -2 | -5 | -1 | 3 | 4
COC(=O)C1=C(C)N(Cc2cccc(C(F)(F)F)c2)C(=NCc2ccccc2C(F)(F)F)NC1c1cccc(F)c1 (configuration not stated) | -1 | . | . | . | . | .
O=C(COC(=O)C1CCN(/C=C/C(=O)C(F)(F)F)CC1)Nc1ccccc1 | 4.8* | -1 | -3 | 7 | 9 | 1
C[C@H]1CN(C(=O)OC(C)(C)C)CCN1c1ccc(N2CCS(=O)(=O)CC2)c(C#N)c1 | 2 | . | . | . | . | .
Cc1ccn2c(C(=O)N/N=C\c3cccs3)c(C)nc2c1 | 7.4* | -1 | -4 | 6 | -5 | 5.8*
C[C@@H]1CNC(=O)c2c(C(=O)N(C)Cc3ccccc3)ncn21 | 1 | . | . | . | . | .
CCn1c(C)nc2cc(C(=O)N/N=C/c3ccc(N4CCOCC4)cc3)ccc21 | 5.5* | 0 | -6 | -5 | -9 | 6.0*
CSc1ccc(Cl)c(C(=O)NNC(=O)c2cccs2)c1 | 0 | 0 | -2 | 1 | 7 | .
CCOC(=O)c1cnc(/N=C/N(C)C)s1 | 5.0* | 1 | -5 | -2 | -2 | 4
